Activity calls are given as the source filed them. No cut-off for these calls is given here.

Assay [1] deals with T1, Neuronal acetylcholine receptor; alpha3/beta4 (Homo sapiens, UniProt P30926+P32297). Nature of the assay: Agonist activity at alpha-3-beta-4 nAChR in KXalpha-3-beta-4R2 cells by rubidium efflux assay. Format: functional, cell-based. The gist of the method:
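KXα3β4R2 cells stably expressing α3β4 nAChRs, grown in MEM/10% FBS with geneticin selection, plated on poly(D-lysine) and grown 48 h at 37 °C to >90% confluence. Loaded with 86Rb+ (2 μCi/well) 4 h at 37 °C, washed in Hepes-buffered saline pH 7.4, then exposed to compound for 2 min. Released 86Rb+ counted by liquid scintillation.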

For assay [2], the target named is T1, Neuronal acetylcholine receptor; alpha3/beta4. Nature of the assay: Agonist activity at alpha-3-beta-4 nAChR in KXalpha-3-beta-4R2 cells by rubidium efflux assay relative to nicotine. Format: functional, cell-based. Set-up: concentration or dose not given beside the values. The gist of the method: (§1)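 KXα3β4R2 cells (stably expressing α3β4 nAChR) grown in selection MEM with 10% FBS and geneticin, plated on poly(D-lysine) and grown 48 h at 37 °C to >90% confluence. Cells were loaded with 86Rb+ (2 μCi/well) for 4 h at 37 °C and washed three times in buffer A (Hepes/NaCl/KCl/MgSO4/CaCl2/glucose, pH 7.4). Compound in buffer A was applied for 2 min, and efflux was counted by liquid scintillation.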

The target is the same in assay [3]. Nature of the assay: Displacement of [3H]epibatidine from alpha-3-beta-4 nAChR immobilized on liquid chromatographic stationary phases. Format: protein-complex assay. On the technique in general: Loss of bound radioactivity is the signal in a displacement assay; it reports binding, not function.
For assay [4], the target named is Neuronal acetylcholine receptor; alpha4/beta2 (Homo sapiens) (UniProt P17787+P43681). Nature of the assay: Displacement of [3H]epibatidine from alpha-4-beta-2 nAChR immobilized on liquid chromatographic stationary phases. Format: protein-complex assay.
Assay [5] concerns the target T1, Neuronal acetylcholine receptor; alpha3/beta4. Description: Agonist activity at alpha3beta4 nAChR in KXalpha-3-beta-4R2 cells by rubidium efflux assay at 1 mM. It counts as functional, cell-based. A digest of the protocol: as §1

T1 sequence (P30926 whole entry): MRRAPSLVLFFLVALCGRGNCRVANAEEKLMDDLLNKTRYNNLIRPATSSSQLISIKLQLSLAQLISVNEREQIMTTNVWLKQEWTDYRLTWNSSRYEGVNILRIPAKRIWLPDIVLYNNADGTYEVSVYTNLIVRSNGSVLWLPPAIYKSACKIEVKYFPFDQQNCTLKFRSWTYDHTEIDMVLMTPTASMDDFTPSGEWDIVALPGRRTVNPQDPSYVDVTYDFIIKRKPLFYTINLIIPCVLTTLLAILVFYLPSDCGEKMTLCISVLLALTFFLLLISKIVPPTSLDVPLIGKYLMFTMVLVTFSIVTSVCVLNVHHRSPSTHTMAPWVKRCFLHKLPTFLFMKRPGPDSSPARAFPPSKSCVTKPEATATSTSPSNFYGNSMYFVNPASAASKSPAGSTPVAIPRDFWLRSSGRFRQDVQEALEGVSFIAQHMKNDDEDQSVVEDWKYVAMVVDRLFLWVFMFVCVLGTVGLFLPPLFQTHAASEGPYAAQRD
T1 sequence (P32297 whole entry): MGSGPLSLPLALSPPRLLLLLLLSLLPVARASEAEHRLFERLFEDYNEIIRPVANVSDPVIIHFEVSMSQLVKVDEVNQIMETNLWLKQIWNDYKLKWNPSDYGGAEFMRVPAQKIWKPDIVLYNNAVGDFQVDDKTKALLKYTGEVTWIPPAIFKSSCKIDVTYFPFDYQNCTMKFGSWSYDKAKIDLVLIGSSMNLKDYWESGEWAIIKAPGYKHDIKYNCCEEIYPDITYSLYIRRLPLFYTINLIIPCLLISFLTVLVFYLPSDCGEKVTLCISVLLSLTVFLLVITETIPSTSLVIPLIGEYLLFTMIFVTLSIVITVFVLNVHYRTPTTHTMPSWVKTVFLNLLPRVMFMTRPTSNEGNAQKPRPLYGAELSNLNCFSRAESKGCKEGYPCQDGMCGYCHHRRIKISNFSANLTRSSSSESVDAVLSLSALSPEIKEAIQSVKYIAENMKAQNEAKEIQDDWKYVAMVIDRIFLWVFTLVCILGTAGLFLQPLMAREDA

As usually defined, the EC50 is the concentration at which the effect is half-maximal. On to `COC(=O)N1CC[C@@H]2C=Cc3cc(Cl)nc(Cl)c3[C@@H]21`, for which, in assay [1], the EC50 came out at 20.8 µM. For the same compound, the values for the Activity in assay [2], in assay [3] and in assay [4] were 100%, 0.28 mL and 0.28 mL, respectively.

Consider `COC(=O)N1CC[C@@H]2CCc3ccncc3[C@@H]21`, for which the Activity in assay [3] amounted to 0.12 mL; in assay [4] it was 0.23 mL.

For `Clc1cc2c(c(Cl)n1)[C@@H]1NCC[C@@H]1C[C@H]2Sc1ccccc1`, the response in assay [1] was half-maximal at 26.4 µM (EC50). The compound further had an Activity in assay [2] of 35%.

`COC(=O)N1CC[C@@H]2C[C@@H](S(=O)(=O)c3ccccc3)c3cc(Cl)nc(Cl)c3[C@@H]21` registered an EC50 in assay [1] greater than 1000 µM. Moreover, the Activity was 10% in assay [2], -0.12 mL in assay [3] and 0.13 mL in assay [4].

`COC(=O)N1CC[C@@H]2CCc3ccnc(Cl)c3[C@@H]21`: the EC50 in assay [1] is greater than 1000 µM. The Activity is 10% in assay [2], -0.32 mL in assay [3] and 0.18 mL in assay [4].

For `CN1CCC[C@H]1c1cccnc1`, the Activity in assay [2] was 100%; in assay [3] it was 0.16 mL; in assay [4], 0.26 mL.

In assay [1], `c1cc2c(cn1)[C@@H]1NCCC[C@@H]1CC2` returned an EC50 greater than 1000 µM. This compound also gave an Activity in assay [2] of 10%. Moreover, the result in assay [5] was Active.

`COC(=O)N1CC[C@@H]2C[C@@H](Sc3ccccc3)c3cc(Cl)nc(Cl)c3[C@@H]21` displayed an EC50 in assay [1] greater than 1000 µM. The values for the Activity in assay [2], in assay [3] and in assay [4] were 10%, -0.04 mL and 0.17 mL, respectively. In addition, in assay [5], the result was inactive.

`COC(=O)N1CCC[C@@H]2C[C@@H](Sc3ccccc3)c3cc(Cl)nc(Cl)c3[C@@H]21` registered an EC50 in assay [1] of 18.2 µM. Also, the Activity in assay [2] was found to be 100%.

In assay [1], `COC(=O)N1CCC[C@@H]2C=Cc3cc(Cl)nc(Cl)c3[C@@H]21` showed an EC50 of 13.8 µM. Further, the Activity in assay [2] is 75%.

For the compound `Clc1ccc(C2CC3CCC2N3)cn1` (configuration not stated), the outcome in assay [2] was inactive.

These data come from ChEMBL document CHEMBL1149297 (J Med Chem, 2004).
